≈ marks a conversion by molar mass, not a printed value.
Key:
Assay type in all cases: functional
[1] = tested on: ESM; assay: Minimum inhibitory concentration to reduce cytopathicity by 50% in morphology of human embryonic skin-muscle cells (ESM)
[2] = tested on: Vaccinia virus; assay: Minimum inhibitory concentration required for antiviral activity to reduce Vaccinia virus (VV) induced cytopathicity in human embryonic skin-muscle cells (ESM); conditions: Orthopoxvirus vaccinia
Summary of the method: (§1)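 Endpoint is the compound concentration that reduces virus-induced cytopathicity in the host cell monolayer by 50%.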

[3] = tested on: Vesicular stomatitis virus; assay: Minimum inhibitory concentration required for antiviral activity to reduce Vesicular stomatitis virus (VSV) induced cytopathicity in human embryonic skin-muscle cells (ESM); summary of the method: as §1
[4] = tested on: HEL; assay: Minimum inhibitory concentration required for antiviral activity to reduce Cytomegalovirus (CMV) (AD-169) induced cytopathicity in human embryonic lung cells (HEL); summary of the method: as §1
[5] = tested on: HEL; assay: Minimum inhibitory concentration required for antiviral activity to reduce Cytomegalovirus (CMV) (Davis) induced cytopathicity in human embryonic lung cells (HEL); summary of the method: as §1
[6] = tested on: HEL; assay: Minimum inhibitory concentration required for antiviral activity to reduce TK Varicella Zoster virus (VZV) (07/1) induced cytopathicity in human embryonic lung cells (HEL)
[7] = tested on: HEL; assay: Minimum inhibitory concentration required for antiviral activity to reduce Varicella Zoster virus (VZV) (Oka) induced cytopathicity in human embryonic lung cells (HEL)
[8] = tested on: HEL; assay: Minimum inhibitory concentration to reduce cytopathicity by 50% in proliferation of human embryonic lung cells (HEL)
Summary of the method: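 Host cell toxicity is read as the compound concentration that reduces HEL cell proliferation by 50%.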

[9] = tested on: Respiratory syncytial virus; assay: Minimum inhibitory concentration required for antiviral activity to reduce Respiratory syncytial virus (RSV) (Long) induced cytopathicity in human carcinoma cells (HeLa); summary of the method: as §1
[10] = tested on: HeLa; assay: Minimum inhibitory concentration to reduce cytopathicity by 50% in morphology of human carcinoma cells (HeLa)
Summary of the method: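 Cytotoxicity endpoint is the minimum compound concentration that causes a microscopically detectable alteration of normal host cell morphology.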

[11] = tested on: MDCK; assay: Minimum inhibitory concentration required for antiviral activity to reduce Influenza A virus (Ishikawa) induced cytopathicity in Madin-Darby canine kidney cells (MDCK); conditions: Canis lupus familiaris; summary of the method: as §1
[12] = tested on: MDCK; assay: Minimum inhibitory concentration required for antiviral activity to reduce influenza B virus (Singapore) induced cytopathicity in Madin-Darby canine kidney cells (MDCK); conditions: Canis lupus familiaris; summary of the method: as §1
[13] = tested on: MDCK; assay: Minimum inhibitory concentration to reduce cytopathicity by 50% in morphology of Madin-Darby canine kidney cells (MDCK); conditions: Canis lupus familiaris
[14] = tested on: Human alphaherpesvirus 1; assay: Minimum inhibitory concentration required for antiviral activity to reduce TK-HSV-1 (B2006) induced cytopathicity in human embryonic skin-muscle cells (ESM); summary of the method: as §1

| SMILES | MIC [1] [µg/mL] | MIC [2] [µg/mL] | MIC [3] [µg/mL] | MIC [4] [µg/mL] | MIC [5] [µg/mL] | MIC [6] [µg/mL] | MIC [7] [µg/mL] | MIC [8] [µg/mL] | MIC [9] [µg/mL] | MIC [10] [µg/mL] | MIC [11] [µg/mL] | MIC [12] [µg/mL] | MIC [13] [µg/mL] | MIC [14] [µg/mL] |
| --- | --- | --- | --- | --- | --- | --- | --- | --- | --- | --- | --- | --- | --- | --- |
| CCCC#Cc1nc2c(N)ncnc2n1[C@H]1C[C@H](O)[C@@H](CO)O1 | 400 (≈ 1260 µM) | 150 (≈ 473 µM) | 70 (≈ 221 µM) | 10 (≈ 31.5 µM) | 10 (≈ 31.5 µM) | 20 (≈ 63 µM) | 40 (≈ 126 µM) | 10 (≈ 31.5 µM) | > 100 | 100 (≈ 315 µM) | 30 (≈ 94.5 µM) | > 100 | 100 (≈ 315 µM) | 100 (≈ 315 µM) |
| CCCCC/C=C\c1nc2c(N)ncnc2n1[C@H]1C[C@H](O)[C@@H](CO)O1 | > 100 | 20 (≈ 57.6 µM) | > 40 | 30 (≈ 86.4 µM) | 20 (≈ 57.6 µM) | 10 (≈ 28.8 µM) | 15 (≈ 43.2 µM) | 20 (≈ 57.6 µM) | 14 (≈ 40.3 µM) | 100 (≈ 288 µM) | 12 (≈ 34.5 µM) | > 100 | 100 (≈ 288 µM) | > 40 |
| CCCCCCCc1nc2c(N)ncnc2n1[C@H]1C[C@H](O)[C@@H](CO)O1 | > 100 | 20 (≈ 57.2 µM) | > 40 | 4 (≈ 11.4 µM) | 4 (≈ 11.4 µM) | 6 (≈ 17.2 µM) | 10 (≈ 28.6 µM) | 13 (≈ 37.2 µM) | 20 (≈ 57.2 µM) | 100 (≈ 286 µM) | 20 (≈ 57.2 µM) | > 100 | 100 (≈ 286 µM) | > 40 |
| CCCCCC#Cc1nc2c(N)ncnc2n1[C@H]1C[C@H](O)[C@@H](CO)O1 | > 200 | 7 (≈ 20.3 µM) | 20 (≈ 57.9 µM) | 2 (≈ 5.79 µM) | 7 (≈ 20.3 µM) | 8 (≈ 23.2 µM) | 15 (≈ 43.4 µM) | 6 (≈ 17.4 µM) | 30 (≈ 86.9 µM) | 100 (≈ 290 µM) | > 100 | 100 (≈ 290 µM) | 100 (≈ 290 µM) | > 100 |
| Nc1nc2c(ncn2COCCO)c(=O)[nH]1 [ACYCLOVIR] | > 400 | > 400 | > 400 | 35 (≈ 155 µM) | 50 (≈ 222 µM) |  |  | > 200 |  |  |  |  |  | 100 (≈ 444 µM) |
| O=c1[nH]c(=O)n([C@H]2C[C@H](O)[C@@H](CO)O2)cc1/C=C/Br [BRIVUDINE] | > 400 | 2 (≈ 6 µM) | > 400 | 70 (≈ 210 µM) | 70 (≈ 210 µM) | > 10 | 0.004 (≈ 0.012 µM) | > 200 |  |  |  |  |  | > 200 |
| Nc1ncnc2c1ncn2[C@H]1C[C@H](O)[C@@H](CO)O1 [DEOXYADENOSINE] | > 400 | > 400 | > 400 | > 100 | > 100 | > 100 | > 100 |  | 20 (≈ 79.6 µM) | 200 (≈ 796 µM) | > 200 | > 200 | > 200 | > 400 |
| NC(=O)c1ncn([C@@H]2O[C@H](CO)[C@@H](O)[C@H]2O)n1 [RIBAVIRIN] | > 400 | 70 (≈ 287 µM) | > 400 |  |  |  |  |  |  |  |  |  |  | > 300 |
